Reference: ChEMBL document CHEMBL2390929, “New nitric oxide donating 1,2,4-triazole/oxime hybrids: synthesis, investigation of anti-inflammatory, ulceroginic liability and antiproliferative activities” (Bioorg Med Chem, 2013)

How the values were obtained:
T47D = experiment: Cytotoxicity against human T47D cells assessed as cell growth at 10^-5 M after 48 hrs by SRB assay; type: functional; settings: read-out: Activity
Summary of the method: (§1)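 NCI-60 one-dose screen across nine tumour subpanels. Each agent added once at 10^-5 M, cultures incubated 48 h. Endpoint is sulforhodamine B protein staining read spectrophotometrically. Output is percent growth of treated cells relative to untreated controls.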

DU-145 = experiment: Cytotoxicity against human DU145 cells assessed as cell growth at 10^-5 M after 48 hrs by SRB assay; type: functional; settings: DU-145, 48 h, read-out: Activity
Summary of the method: (§2)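 NCI 60-cell-line primary one-dose screen across nine tumour subpanels. Compound added at a single concentration of 10^-5 M and cultures incubated 48 h. Endpoint was sulforhodamine B protein staining read spectrophotometrically, with growth expressed as percent of untreated control cells.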

SN12C = experiment: Cytotoxicity against human SN12C cells assessed as cell growth at 10^-5 M after 48 hrs by SRB assay; type: functional; settings: read-out: Activity; summary of the method: as §1
786-0 = experiment: Cytotoxicity against human 786-0 cells assessed as cell growth at 10^-5 M after 48 hrs by SRB assay; type: functional; settings: 786-0, 48 h, read-out: Activity; summary of the method: as §2
NCI/ADR-RES = experiment: Cytotoxicity against human NCI/ADR-RES cells assessed as cell growth at 10^-5 M after 48 hrs by SRB assay; type: functional; settings: read-out: Activity; summary of the method: as §2
SK-OV-3 = experiment: Cytotoxicity against human SKOV3 cells assessed as cell growth at 10^-5 M after 48 hrs by SRB assay; type: functional; settings: SK-OV-3, 48 h, read-out: Activity; summary of the method: as §1
OVCAR-8 = experiment: Cytotoxicity against human OVCAR8 cells assessed as cell growth at 10^-5 M after 48 hrs by SRB assay; type: functional; settings: OVCAR-8, 48 h, read-out: Activity; summary of the method: as §2
OVCAR-4 = experiment: Cytotoxicity against human OVCAR4 cells assessed as cell growth at 10^-5 M after 48 hrs by SRB assay; type: functional; settings: OVCAR-4, 48 h, read-out: Activity; summary of the method: as §2
OVCAR-3 = experiment: Cytotoxicity against human OVCAR3 cells assessed as cell growth at 10^-5 M after 48 hrs by SRB assay; type: functional; settings: OVCAR-3, 48 h, read-out: Activity; summary of the method: as §2
UACC-62 = experiment: Cytotoxicity against human UACC62 cells assessed as cell growth at 10^-5 M after 48 hrs by SRB assay; type: functional; settings: UACC-62, 48 h, read-out: Activity; summary of the method: as §1
IGROV-1 = experiment: Cytotoxicity against human IGROV1 cells assessed as cell growth at 10^-5 M after 48 hrs by SRB assay; type: functional; settings: IGROV-1, 48 h, read-out: Activity; summary of the method: as §2
SK-MEL-5 = experiment: Cytotoxicity against human SK-MEL-5 cells assessed as cell growth at 10^-5 M after 48 hrs by SRB assay; type: functional; settings: SK-MEL-5, 48 h, read-out: Activity; summary of the method: as §1
SK-MEL-2 = experiment: Cytotoxicity against human SK-MEL-2 cells assessed as cell growth at 10^-5 M after 48 hrs by SRB assay; type: functional; settings: SK-MEL-2, 48 h, read-out: Activity; summary of the method: as §2
SK-MEL-28 = experiment: Cytotoxicity against human SK-MEL-28 cells assessed as cell growth at 10^-5 M after 48 hrs by SRB assay; type: functional; settings: SK-MEL-28, 48 h, read-out: Activity; summary of the method: as §1
M14 = experiment: Cytotoxicity against human M14 cells assessed as cell growth at 10^-5 M after 48 hrs by SRB assay; type: functional; settings: M14, 48 h, read-out: Activity; summary of the method: as §2
LOX IMVI = experiment: Cytotoxicity against human LOXIMVI cells assessed as cell growth at 10^-5 M after 48 hrs by SRB assay; type: functional; settings: read-out: Activity; summary of the method: as §2
SF-539 = experiment: Cytotoxicity against human SF539 cells assessed as cell growth at 10^-5 M after 48 hrs by SRB assay; type: functional; settings: SF-539, 48 h, read-out: Activity; summary of the method: as §2
HCT-15 = experiment: Cytotoxicity against human HCT15 cells assessed as cell growth at 10^-5 M after 48 hrs by SRB assay; type: functional; settings: HCT-15, 48 h, read-out: Activity; summary of the method: as §2
NCI-H460 = experiment: Cytotoxicity against human NCI-H460 cells assessed as cell growth at 10^-5 M after 48 hrs by SRB assay; type: functional; settings: NCI-H460, 48 h, read-out: Activity; summary of the method: as §2
NCI-H23 = experiment: Cytotoxicity against human NCI-H23 cells assessed as cell growth at 10^-5 M after 48 hrs by SRB assay; type: functional; settings: NCI-H23, 48 h, read-out: Activity; summary of the method: as §2
HOP-62 = experiment: Cytotoxicity against human HOP62 cells assessed as cell growth at 10^-5 M after 48 hrs by SRB assay; type: functional; settings: HOP-62, 48 h, read-out: Activity; summary of the method: as §2
A549 = experiment: Cytotoxicity against human A549 cells assessed as cell growth at 10^-5 M after 48 hrs by SRB assay; type: functional; settings: A549, 48 h, read-out: Activity; summary of the method: as §2
HL-60(TB) = experiment: Cytotoxicity against human HL-60(TB) cells assessed as cell growth at 10^-5 M after 48 hrs by SRB assay; type: functional; settings: HL-60, 48 h, read-out: Activity
Summary of the method: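 NCI 60-cell-line one-dose screen: compound added to cultures at a single concentration of 10^-5 M, incubated 48 h. End point by sulforhodamine B protein staining, read spectrophotometrically. Value is percent growth of treated cells relative to untreated control cells.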

Rattus norvegicus [1] = experiment: Gastrointestinal toxicity in albino rat assessed as ulcer index at 0.28 mmol/kg, po (reference value: 0.60 +/- 0.05); type: organism-based; settings: in vivo
Rattus norvegicus [2] = experiment: Antiinflammatory activity in albino rat assessed as inhibition of carrageenan-induced paw edema at 0.28 mmol/kg, po after 5 hrs relative to control; type: functional
Summary of the method: (§3)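 Adult male albino rats (120–140 g), four per group, fasted 24 h with water allowed. Test agent suspended in 0.5% w/v aqueous CMC and given orally at 0.28 mmol/kg; controls received CMC alone. After 30 min, 0.1 mL fresh 1% carrageenan in saline was injected subplantar into the right hind paw and saline into the left. Paw thickness was measured by Vernier caliper; % inhibition = [(VR−VL)control − (VR−VL)treated]/(VR−VL)control ×100. Mean ± SEM, one-way ANOVA.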

Rattus norvegicus [3] = experiment: Antiinflammatory activity in albino rat assessed as inhibition of carrageenan-induced paw edema at 0.28 mmol/kg, po after 4 hrs relative to control; type: functional; summary of the method: as §3
Rattus norvegicus [4] = experiment: Antiinflammatory activity in albino rat assessed as inhibition of carrageenan-induced paw edema at 0.28 mmol/kg, po after 3 hrs relative to control; type: functional; summary of the method: as §3
[5] = Induction of nitric oxide release in phosphate buffer at pH 7.4 at 0.1 mM after 4 hrs by Griess method in presence of 0.5 mM of N-acetylcysteine; type: physicochemical; settings: pH 7.4, 4 h, 100 µM
Summary of the method: (§4)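 Compound in DMF diluted to final 10^-4 M in 1:1 50 mM phosphate buffer pH 7.4/MeOH with 5×10^-4 M N-acetylcysteine, 37 °C. Aliquot mixed with Griess reagent, 10 min at room temperature, A546 read. Nitrite quantified against sodium nitrite standards (10–80 nmol/mL); NO expressed as mol/mol. n = 4 reaction mixtures per compound.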

[6] = Induction of nitric oxide release in phosphate buffer at pH 7.4 at 0.1 mM after 2 hrs by Griess method in presence of 0.5 mM of N-acetylcysteine; type: physicochemical; settings: pH 7.4, 2 h, 100 µM; summary of the method: as §4

Structure (SMILES): CCn1c(SC/C(=N/O)c2ccccc2)nnc1-c1ccc(OC)c(OC)c1
- growth at 10 µM (T47D): 99.6%
- growth at 10 µM (DU-145): 112%
- growth at 10 µM (SN12C): 99.5%
- growth at 10 µM (786-0): 115%
- growth at 10 µM (NCI/ADR-RES): 103%
- growth at 10 µM (SK-OV-3): 96.4%
- growth at 10 µM (OVCAR-8): 104%
- growth at 10 µM (OVCAR-4): 97.5%
- growth at 10 µM (OVCAR-3): 106%
- growth at 10 µM (UACC-62): 95.5%
- growth at 10 µM (IGROV-1): 106%
- growth at 10 µM (SK-MEL-5): 96.3%
- growth at 10 µM (SK-MEL-2): 105%
- growth at 10 µM (SK-MEL-28): 103%
- growth at 10 µM (M14): 126%
- growth at 10 µM (LOX IMVI): 93%
- growth at 10 µM (SF-539): 100%
- growth at 10 µM (HCT-15): 105%
- growth at 10 µM (NCI-H460): 105%
- growth at 10 µM (NCI-H23): 102%
- growth at 10 µM (HOP-62): 85.9%
- growth at 10 µM (A549): 95.7%
- growth at 10 µM (HL-60(TB)): 95.8%
- UI (Rattus norvegicus [1]): 1.58
- inhibition in vivo at 280 µmol/kg (Rattus norvegicus [2]): 71%
- inhibition in vivo at 280 µmol/kg (Rattus norvegicus [3]): 82%
- inhibition in vivo at 280 µmol/kg (Rattus norvegicus [4]): 71%
- Activity [5]: 0.24 mol/mol
- Activity [6]: 0.13 mol/mol
